Results: ChEMBL document CHEMBL3808376, “Iminolactones as tools for inversion of the absolute configuration of α-amino acids and as inhibitors of cancer cell proliferation” (Eur J Med Chem, 2016)
One block for each compound: values may come before it.

Legend:
[1] = Antiproliferative activity against human MCF10A cells after 48 hrs by Sulforhodamine B assay; assay type: cell-based; settings: MCF-10A
[2] = Antiproliferative activity against mouse NIH/3T3 cells after 48 hrs by Sulforhodamine B assay; assay type: cell-based; settings: NIH3T3, 48 h
[3] = Antiproliferative activity against human PC3 cells after 48 hrs by Sulforhodamine B assay; assay type: functional, cell-based; settings: PC-3, 48 h
How it was run: (§1)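 Cancer lines from the National Cancer Institute (murine leukemic EL4, human breast MCF7, human prostate PC3), in a standard high-flux screening format. Cells incubated with compound at several concentrations, 37 °C for 48 h. Trichloroacetic acid fixation, sulforhodamine B staining, absorbance read at 490 nm. IC50 reported as mean SD of three experiments.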

EL4 = assay: Antiproliferative activity against mouse EL4 cells after 48 hrs by Sulforhodamine B assay; assay type: functional, cell-based; settings: EL4, 48 h; how it was run: as §1
[4] = Antiproliferative activity against mouse McCoy cells after 48 hrs by Sulforhodamine B assay; assay type: cell-based
MCF7 = assay: Antiproliferative activity against human MCF7 cells after 48 hrs by Sulforhodamine B assay; assay type: functional, cell-based; settings: MCF7, 48 h; how it was run: as §1

IC50 (MCF7): 40 µM
Structure (SMILES): CC(C)(C)OC(=O)CC[C@@H]1N=C2C[C@@H]3C[C@@H](C3(C)C)[C@]2(C)OC1=O
IC50 [1]: > 1000 µM
IC50 [2]: > 1000 µM
IC50 [3]: 42 µM
IC50 (EL4): 36 µM
IC50 [4]: > 1000 µM

IC50 (MCF7): 162 µM
Structure (SMILES): CC1(C)N=C2C[C@H]3C[C@H](C3(C)C)[C@@]2(C)OC1=O
IC50 [1]: > 2000 µM
IC50 [2]: > 2000 µM
IC50 [3]: 166 µM
IC50 (EL4): 149 µM
IC50 [4]: > 2000 µM

IC50 (MCF7): 17 µM
Structure (SMILES): CC(C)(C)OC(=O)NCCCC[C@@H]1N=C2C[C@@H]3C[C@@H](C3(C)C)[C@]2(C)OC1=O
IC50 [1]: > 800 µM
IC50 [2]: > 800 µM
IC50 [3]: 18 µM
IC50 (EL4): 15 µM
IC50 [4]: > 800 µM

IC50 (MCF7): 77 µM
Structure (SMILES): C[C@@]12CCCC[C@H]1CC[C@@H]1OC(=O)[C@H](Cc3c[nH]c4ccccc34)N=C12
IC50 [1]: > 1500 µM
IC50 [2]: > 1500 µM
IC50 [3]: 83 µM
IC50 (EL4): 71 µM
IC50 [4]: > 1500 µM

IC50 (MCF7): 6.3 µM
Structure (SMILES): CC(C)(C)OC(=O)NCCC[C@@H]1N=C2C[C@@H]3C[C@@H](C3(C)C)[C@]2(C)OC1=O
IC50 [1]: > 1200 µM
IC50 [2]: > 1200 µM
IC50 [3]: 6.6 µM
IC50 (EL4): 4.1 µM
IC50 [4]: > 1200 µM

Structure (SMILES): CC1(C)[C@H]2CC[C@]1(C)[C@H]1OC(=O)[C@H](Cc3ccccc3)N=C21
IC50 [3]: 160 µM

IC50 (MCF7): 142 µM
Structure (SMILES): CC(C)(C)OC(=O)n1cnc(C[C@H]2N=C3C[C@H]4C[C@H](C4(C)C)[C@@]3(C)OC2=O)c1
IC50 [1]: > 1300 µM
IC50 [2]: > 1300 µM
IC50 [3]: 147 µM
IC50 (EL4): 139 µM
IC50 [4]: > 1300 µM

IC50 (MCF7): 11 µM
Structure (SMILES): C[C@@]12CCCC[C@H]1CC[C@@H]1OC(=O)CN=C12
IC50 [1]: > 2000 µM
IC50 [2]: > 2000 µM
IC50 [3]: 13 µM
IC50 (EL4): 7.7 µM
IC50 [4]: > 2000 µM

IC50 (MCF7): 38 µM
Structure (SMILES): C[C@H]1N=C2C[C@H]3C[C@H](C3(C)C)[C@@]2(C)OC1=O
IC50 [1]: > 1800 µM
IC50 [2]: > 1800 µM
IC50 [3]: 42 µM
IC50 (EL4): 27 µM
IC50 [4]: > 1800 µM

IC50 (MCF7): 38 µM
Structure (SMILES): CC1(C)[C@@H]2CC3=N[C@@H](CCC(=O)O)C(=O)O[C@@]3(C)[C@H]1C2
IC50 [1]: > 1200 µM
IC50 [2]: > 1200 µM
IC50 [3]: 42 µM
IC50 (EL4): 36 µM
IC50 [4]: > 1200 µM

IC50 (MCF7): 56 µM
Structure (SMILES): CC(C)(C)OC(=O)NCCC[C@H]1N=C2C[C@H]3C[C@H](C3(C)C)[C@@]2(C)OC1=O
IC50 [1]: > 1500 µM
IC50 [2]: > 1500 µM
IC50 [3]: 60 µM
IC50 (EL4): 48 µM
IC50 [4]: > 1500 µM

IC50 (MCF7): 57 µM
Structure (SMILES): C[C@H]1N=C2[C@H](CC[C@@H]3CCCC[C@@]23C)OC1=O
IC50 [1]: > 2000 µM
IC50 [2]: > 2000 µM
IC50 [3]: 57 µM
IC50 (EL4): 53 µM
IC50 [4]: > 2000 µM

IC50 (MCF7): 41 µM
Structure (SMILES): O=C1O[C@H]2CCc3ccccc3C2=N[C@H]1Cc1ccccc1
IC50 [1]: > 1000 µM
IC50 [2]: > 1000 µM
IC50 [3]: 45 µM
IC50 (EL4): 39 µM
IC50 [4]: > 1000 µM

IC50 (MCF7): 34 µM
Structure (SMILES): CC1(C)[C@H]2CC3=N[C@H](CCC(=O)O)C(=O)O[C@]3(C)[C@@H]1C2
IC50 [1]: > 1200 µM
IC50 [2]: > 1200 µM
IC50 [3]: 38 µM
IC50 (EL4): 30 µM
IC50 [4]: > 1200 µM

IC50 (MCF7): 15.3 µM
Structure (SMILES): CC(C)(C)OC(=O)NCCCC[C@H]1N=C2C[C@H]3C[C@H](C3(C)C)[C@@]2(C)OC1=O
IC50 [1]: > 1300 µM
IC50 [2]: > 1300 µM
IC50 [3]: 15.9 µM
IC50 (EL4): 14.5 µM
IC50 [4]: > 1300 µM

IC50 (MCF7): 22 µM
Structure (SMILES): CC1(C)[C@@H]2CC3=NCC(=O)O[C@@]3(C)[C@H]1C2
IC50 [1]: > 900 µM
IC50 [2]: > 900 µM
IC50 [3]: 43 µM
IC50 (EL4): 19 µM
IC50 [4]: > 900 µM

IC50 (MCF7): 154 µM
Structure (SMILES): C[C@@H]1N=C2C[C@@H]3C[C@@H](C3(C)C)[C@]2(C)OC1=O
IC50 [1]: > 2000 µM
IC50 [2]: > 2000 µM
IC50 [3]: 149 µM
IC50 (EL4): 145 µM
IC50 [4]: > 2000 µM

IC50 (MCF7): > 300 µM
Structure (SMILES): CC1(C)[C@H]2CC3=NCC(=O)O[C@]3(C)[C@@H]1C2
IC50 [1]: > 2000 µM
IC50 [2]: > 2000 µM
IC50 [3]: > 300 µM
IC50 (EL4): > 300 µM
IC50 [4]: > 2000 µM

IC50 (MCF7): > 300 µM
Structure (SMILES): CC1(C)[C@@H]2CC3=N[C@@H](Cc4ccccc4)C(=O)O[C@@]3(C)[C@H]1C2
IC50 [1]: > 1000 µM
IC50 [2]: > 1000 µM
IC50 [3]: > 300 µM
IC50 (EL4): > 300 µM
IC50 [4]: > 1000 µM

IC50 (MCF7): 8.4 µM
Structure (SMILES): CC1(C)[C@H]2CC3=N[C@H](Cc4ccccc4)C(=O)O[C@]3(C)[C@@H]1C2
IC50 [1]: > 1500 µM
IC50 [2]: > 1500 µM
IC50 [3]: 9.4 µM
IC50 (EL4): 7.7 µM
IC50 [4]: > 1500 µM

IC50 (MCF7): 39 µM
Structure (SMILES): O=C1O[C@H]2CCc3ccccc3C2=N[C@H]1Cc1c[nH]c2ccccc12
IC50 [1]: > 1000 µM
IC50 [2]: > 1000 µM
IC50 [3]: 39 µM
IC50 (EL4): 36 µM
IC50 [4]: > 1000 µM

IC50 (MCF7): 53 µM
Structure (SMILES): C[C@@]12CCCC[C@H]1CC[C@@H]1OC(=O)[C@H](Cc3ccccc3)N=C12
IC50 [1]: > 1700 µM
IC50 [2]: > 1700 µM
IC50 [3]: 51 µM
IC50 (EL4): 50 µM
IC50 [4]: > 1700 µM

IC50 (MCF7): 135 µM
Structure (SMILES): CC1(C)[C@H]2CC[C@]1(C)[C@H]1OC(=O)CN=C21
IC50 [1]: > 900 µM
IC50 [2]: > 900 µM
IC50 [3]: 145 µM
IC50 (EL4): 82 µM
IC50 [4]: > 900 µM

IC50 (MCF7): 119 µM
Structure (SMILES): C[C@@]12CCCC[C@H]1CC=C(O)C2=O
IC50 [1]: > 2000 µM
IC50 [2]: > 2000 µM
IC50 [3]: 119 µM
IC50 (EL4): 114 µM
IC50 [4]: > 2000 µM

IC50 (MCF7): 54 µM
Structure (SMILES): CC(C)(C)OC(=O)CC[C@H]1N=C2C[C@H]3C[C@H](C3(C)C)[C@@]2(C)OC1=O
IC50 [1]: > 1200 µM
IC50 [2]: > 1200 µM
IC50 [3]: 55 µM
IC50 (EL4): 51 µM
IC50 [4]: > 1200 µM

IC50 (MCF7): 12 µM
Structure (SMILES): C[C@@]12CCCC[C@H]1CC[C@@H]1OC(=O)[C@@H](Cc3ccccc3)N=C12
IC50 [1]: > 1200 µM
IC50 [2]: > 1200 µM
IC50 [3]: 12 µM
IC50 (EL4): 12 µM
IC50 [4]: > 1200 µM

IC50 (MCF7): 27 µM
Structure (SMILES): O=C1O[C@@H]2CCc3ccccc3C2=N[C@H]1Cc1ccccc1
IC50 [1]: > 1000 µM
IC50 [2]: > 1000 µM
IC50 [3]: 30 µM
IC50 (EL4): 24 µM
IC50 [4]: > 1000 µM

IC50 (MCF7): 25 µM
Structure (SMILES): O=C1O[C@@H]2CCc3ccccc3C2=N[C@H]1Cc1c[nH]c2ccccc12
IC50 [1]: > 1000 µM
IC50 [2]: > 1000 µM
IC50 [3]: 26 µM
IC50 (EL4): 22 µM
IC50 [4]: > 1000 µM
